In ChEMBL document CHEMBL1949546, “Pyrazoloquinolines as PDE10A inhibitors: discovery of a tool compound” (Bioorg Med Chem Lett, 2012):
Each block holds one compound with its values, some of them ahead of it.

What was measured:
[1] = AUC (0 to 6 hrs) in rat at 10 mg/kg, po; format: ADME, organism-based; parameters: time < 6 hr, dose 10 mg/kg, route oral; conditions: plasma
[2] = Clearance in human hepatocytes assessed per million cells; format: ADME, cell-based, Hepatocyte; conditions: read-out: CLH
[3] = Clearance in rat hepatocytes assessed per million cells; format: ADME, cell-based, Hepatocyte; conditions: read-out: CLH
[4] = Clearance in monkey hepatocytes assessed per million cells; format: ADME, cell-based, Macaca mulatta, Hepatocyte; conditions: rhesus monkey, read-out: CLH
[5] = Plasma concentration in rat after 6 hrs; format: ADME
How it was run: (§1)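 Animals were sacrificed at 6 h for ex vivo measurement of plasma concentration (nM) and brain level (ng/g), from which the brain to plasma ratio was derived.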

[6] = Ratio of drug level in brain to plasma of rat after 6 hrs; format: ADME; conditions: read-out: BPR; how it was run: as §1
[7] = Drug uptake in rat brain after 6 hrs; format: ADME, tissue-based; conditions: read-out: Drug uptake; how it was run: as §1
[8] = AUC (0 to 6 hrs) in monkey at 3 mg/kg, po; format: ADME, organism-based, Macaca mulatta; parameters: time < 6 hr, dose 3 mg/kg, route oral; conditions: rhesus monkey, plasma
[9] = Half life in monkey at 3 mg/kg, po; format: ADME, organism-based, Macaca mulatta; parameters: dose 3 mg/kg, route oral; conditions: rhesus monkey, in vivo
[10] = Clearance in dog hepatocytes assessed per million cells; format: ADME, cell-based, Canis lupus familiaris, Hepatocyte; conditions: read-out: CLH

- hepatocyte CLint [4]: 66 µL/min/1e6 cells
Compound: COc1cc(C)c2nc3[nH]nc(C)c3c(C(=O)c3ccncc3)c2c1

- hepatocyte CLint [4]: 67 µL/min/1e6 cells
Compound: COc1cc(C)c2nc3[nH]nc(C)c3c(C(O)c3cccnc3)c2c1 (racemic)

- hepatocyte CLint [4]: 66 µL/min/1e6 cells
Compound: COc1cc(C)c2nc3[nH]nc(C)c3c(C(O)c3ccnc(F)c3)c2c1 (racemic)

- hepatocyte CLint [4]: 63 µL/min/1e6 cells
Compound: COc1cc(C)c2nc3[nH]nc(C)c3c(C(O)c3ccc(F)cc3)c2c1 (racemic)

- hepatocyte CLint [4]: 66 µL/min/1e6 cells
Compound: COc1cc(C)c2nc3[nH]nc(C)c3c(C(C)(O)c3ccncc3)c2c1 (racemic)

- hepatocyte CLint [4]: 66 µL/min/1e6 cells
Compound: COc1cc(C)c2nc3[nH]nc(C)c3c(C(O)c3ccncc3)c2c1 (single isomer, unassigned; (+))

- hepatocyte CLint [4]: 62 µL/min/1e6 cells
Compound: COc1cc(C)c2nc3[nH]nc(C)c3c(C(F)c3ccncc3)c2c1 (single isomer, unassigned; (-))

The remaining lines, values behind:

Compound: COc1cc(C)c2nc3[nH]nc(C)c3c(CN3CCCOCC3)c2c1
- AUC(0-t) at 6 h [1]: 3.76 µM·h
- hepatocyte CLint [2]: 8 µL/min/1e6 cells
- hepatocyte CLint [3]: < 1 µL/min/1e6 cells

Compound: COc1cc(C)c2nc3[nH]nc(C)c3c(C(O)c3ncco3)c2c1 (racemic)
- hepatocyte CLint [4]: 63 µL/min/1e6 cells

Compound: COc1cc(C)c2nc3[nH]nc(C)c3c(C(O)c3cncn3C)c2c1 (racemic)
- hepatocyte CLint [4]: 22 µL/min/1e6 cells

Compound: COc1ccc(C(O)c2c3cc(OC)cc(C)c3nc3[nH]nc(C)c23)cc1 (racemic)
- hepatocyte CLint [4]: 60 µL/min/1e6 cells

Compound: COc1cc(C)c2nc3[nH]nc(C)c3c(C(C#N)c3ccccc3)c2c1 (racemic)
- hepatocyte CLint [4]: 64 µL/min/1e6 cells

Compound: Cc1cc(Cl)cc2c(C(O)c3ccncc3)c3c(C)n[nH]c3nc12 (racemic)
- hepatocyte CLint [4]: 25 µL/min/1e6 cells

Compound: Cc1cc(Cl)cc2c(C(O)c3cccnc3)c3c(C)n[nH]c3nc12 (racemic)
- hepatocyte CLint [4]: 46 µL/min/1e6 cells
- AUC(0-t) at 6 h [1]: 11 µM·h
- concentration at 6 h [5]: 810 nM
- Kp at 6 h [6]: 1.5
- concentration at 6 h [7]: 115 ng/g
- hepatocyte CLint [2]: 5 µL/min/1e6 cells
- hepatocyte CLint [3]: 26 µL/min/1e6 cells

Compound: Cc1cc(Cl)cc2c(C(O)c3ccnc(F)c3)c3c(C)n[nH]c3nc12 (racemic)
- hepatocyte CLint [4]: 37 µL/min/1e6 cells

Compound: Cc1ncc(C(O)c2c3cc(Cl)cc(C)c3nc3[nH]nc(C)c23)cn1 (racemic)
- hepatocyte CLint [4]: 8 µL/min/1e6 cells
- AUC(0-t) at 6 h [8]: 11.5 µM·h
- half-life [9]: 7.1 h
- AUC(0-t) at 6 h [1]: 4.29 µM·h
- concentration at 6 h [5]: 220 nM
- Kp at 6 h [6]: < 0.18
- concentration at 6 h [7]: < 14 ng/g
- hepatocyte CLint [2]: 2 µL/min/1e6 cells
- hepatocyte CLint [3]: 11 µL/min/1e6 cells
- hepatocyte CLint [10]: 7 µL/min/1e6 cells
